Measured values from different studies.
ABHD6: Monoacylglycerol lipase ABHD6 (ABHD6, Homo sapiens, UniProt Q9BV23)
Oprm1: Mu-type opioid receptor (Oprm1, Rattus norvegicus, UniProt P33535)
HTR5A: 5-hydroxytryptamine receptor 5A (HTR5A, Homo sapiens, UniProt P47898)

SMILES	target	effect on	action	method	setting	quantity	value
CN(C(=O)Oc1nsnc1N1CCOCC1)C1CCCCCCC1	ABHD6	enzyme activity	inhibitor	fluorescence	lysate	IC50	44 nM
Cc1ccc(Cc2ccc3c(c2)CN(C(=O)[C@@H](N)Cc2c(C)cc(O)cc2C)CC3)cc1	Oprm1	ligand displacement		radioligand	cell membranes	Ki	114 nM
O=C(Nc1cccc(-c2ccn3c(CC4CC4)nnc3c2C(F)(F)F)c1)c1ccc(S(=O)(=O)F)cc1	Metabotropic glutamate receptor 8 (GRM8, Homo sapiens, UniProt O00222)	calcium signal	agonist			EC50	> 50100 nM
Cc1ccc(N(C)C(=O)Oc2nsnc2N2CCCCC2)cc1	ABHD6	enzyme activity	inhibitor	fluorescence	lysate	IC50	150 nM
CC(=O)N[C@@H](CO)C(=O)N[C@@H](Cc1ccccc1)C(=O)N[C@@H](CCC(=O)O)C(=O)N[C@@H](Cc1ccccc1Cl)C(=O)N1CCC[C@H]1C(=O)N1CCC[C@H]1C(=O)N1CCC[C@H]1C(=O)N1CCC[C@H]1C(=O)N[C@H](C(=O)N[C@@H](CCC(=O)O)C(=O)N[C@@H](CC(=O)O)C(=O)N[C@@H](CCC(=O)O)C(=O)N[C@@H](CC(C)C)C(N)=O)[C@@H](C)O	Vasodilator-stimulated phosphoprotein (VASP, Homo sapiens, UniProt P50552)	binding		fluorescence		Kd	1500 nM
CNc1nc2cc(OCCCCN3CCN(c4cccc(Cl)c4Cl)CC3)ccc2s1	HTR5A	ligand displacement		radioligand		Ki	1300 nM
O=P(O)(O)Oc1ccccc1OP(=O)(O)O	Signal transducer and activator of transcription 6, SH2 (Homo sapiens, UniProt P42226)	ligand displacement		FP		Ki	18000 nM
CC(CCc1ccc(O)cc1)NCCc1ccc(O)c(O)c1 (stereo not shown)	D(4) dopamine receptor (DRD4, Homo sapiens, UniProt P21917)	ligand displacement		radioligand		IC50	2420 nM
C=C1CC1CC(=O)SCCNC(=O)CCNC(=O)[C@H](O)C(C)(C)COP(=O)(O)OP(=O)(O)OC[C@H]1O[C@@H](n2cnc3c(N)ncnc32)[C@H](O)[C@@H]1OP(=O)(O)O (mixture of isomers)	IVD (Homo sapiens, UniProt P26440)	binding		absorbance		Kd	~22500 nM
CN1CCc2c(c3ccccc3n2Cc2ccccc2)C1	HTR5A	ligand displacement		radioligand		Ki	130 nM
C[C@@H](NC(=O)C[C@@H](N)Cc1ccc(O)cc1)C(=O)NCC(=O)N[C@@H](Cc1ccccc1)C(=O)NNC(=O)[C@H](Cc1ccccc1)NC(=O)CNC(=O)[C@@H](C)NC(=O)C[C@@H](N)Cc1ccc(O)cc1	Oprm1	ligand displacement		radioligand		IC50	135 nM
CN(C(=O)Oc1nsnc1N1CCCCC1)c1ccc([N+](=O)[O-])cc1	ABHD6	enzyme activity	inhibitor	fluorescence	lysate	IC50	1250 nM
CNC(=O)c1cccc(-c2ccc(O[C@H]3O[C@H](CO)[C@@H](O)[C@H](O)[C@@H]3O)cc2)c1	Type 1 fimbrin D-mannose specific adhesin, N-terminal domain (fimH, Escherichia coli K-12, UniProt P08191)	binding		BLI		Kd	0.01 nM
